Activity calls are given as the source filed them. The rule behind the calls is not given here.
Tested on: HEK293
Assay: Inhibition of Wnt/beta-catenin (unknown origin) signaling pathway expressed in HEK293 cells assessed as inhibition of TCF4 transcriptional activity at 5 to 40 uM after 24 hrs by TOPflash reporter gene assay
Type: cell-based
Details: Homo sapiens
In short: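 HEK293 cells seeded at 1.5 × 10^4 per well and cotransfected (Lipofectamine 2000) with TOPflash luciferase reporter 0.1 μg, Renilla 0.005 μg for normalization, pcDNA β-catenin 0.02 μg and TCF4 expression vector 0.004 μg to activate Wnt; 24 h later treated with compound or solvent for 24 h; dual luciferase read-out, Renilla-normalized, relative to vehicle; triplicate.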

In the case of `O=C/C=C/c1ccccc1`, the inhibition is reported as “Active”.
